Measured values: ChEMBL document CHEMBL4138117, “Pentapeptides for the treatment of small cell lung cancer: Optimisation by Nind-alkyl modification of the tryptophan side chain” (Eur J Med Chem, 2017)
The source made the active and inactive calls. The calls are words filed in the database; no cut-off is given here. *1 amine or outer side, *2 acyl side, *3 side chain or, on linkers, in order; H or OH if unused. Where a SMILES comes first, the peptide text is derived from it. [ ]: non-standard residue; d: D form. X1 = C=CC(C)(C)n1cc(C[C@@H](N[*:1])C(=O)[*:2])c2ccccc21; dTrp(1-Bu) = CCCCn1cc(C[C@@H](N)C(=O)O)c2ccccc21; dNMeF = CN[C@H](Cc1ccccc1)C(=O)O

Key:
DMS-79 [1] = assay: Induction of apoptosis in human DMS79 cells assessed as necrotic cells at 6 uM after 24 hrs by Annexin V/SYTOX Blue staining-based flow cytometric method (reference value: 3.3 +/- 0.6%); type: functional
[2] = Retention time of the compound in mouse plasma at 400 ug/ml measured immediately after compound addition by RP-HPLC method; type: ADME, cell-free
Method in brief: (§1)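 Peptide added to neat mouse plasma at 400 µg/ml and held at 37 °C. Aliquots taken at 0, 3, 24 and 48 h and analysed by RP-HPLC on a C8 column. Parent and degradation product(s) reported as relative percentage; n = 3.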

DMS-79 [3] = assay: Induction of apoptosis in human DMS79 cells assessed as late apoptotic cells at 6 uM after 24 hrs by Annexin V/SYTOX Blue staining-based flow cytometric method (reference value: 28.6 +/- 8.2%); type: functional
DMS-79 [4] = assay: Induction of apoptosis in human DMS79 cells assessed as viable cells at 2 uM after 24 hrs by Annexin V/SYTOX Blue staining-based flow cytometric method (reference value: 61.7 +/- 9.1%); type: functional; settings: DMS-79, 24 h, read-out: Activity
DMS-79 [5] = assay: Induction of apoptosis in human DMS79 cells assessed as late apoptotic cells at 2 uM after 24 hrs by Annexin V/SYTOX Blue staining-based flow cytometric method (reference value: 28.6 +/- 8.2%); type: functional
[6] = Retention time of the compound in mouse plasma at 400 ug/ml after 24 hrs by RP-HPLC method; type: ADME, cell-free; method in brief: as §1
DMS-79 [7] = assay: Induction of apoptosis in human DMS79 cells assessed as cell shrinkage at 6 uM after 48 hrs by acridine orange/ethidium bromide staining-based inverted fluorescence microscopic method; type: functional
Method in brief: (§2)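 Cells seeded at 1 x 10^4 cells/well and treated with peptide at 6 µM final in complete medium for 48 h at 37 °C, 5% CO2, with an untreated control. Then 1:1 AO/EB mix (100 µg/ml of each dye in PBS) added and cells viewed by inverted fluorescence microscopy at 10x.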

DMS-79 [8] = assay: Induction of apoptosis in human DMS79 cells assessed as early apoptotic cells at 6 uM after 24 hrs by Annexin V/SYTOX Blue staining-based flow cytometric method (reference value: 6.4 +/- 0.4%); type: functional
NCI-H69 [9] = assay: Induction of apoptosis in human H69 cells assessed as increase in necrotic cells at 6 uM after 48 hrs by acridine orange/ethidium bromide staining-based inverted fluorescence microscopic method; type: functional, cell-based; method in brief: as §2
DMS-79 [10] = assay: Induction of apoptosis in human DMS79 cells assessed as early apoptotic cells at 2 uM after 24 hrs by Annexin V/SYTOX Blue staining-based flow cytometric method (reference value: 6.4 +/- 0.4%); type: functional
NCI-H69 [11] = assay: Induction of apoptosis in human H69 cells assessed as cell shrinkage at 6 uM after 48 hrs by acridine orange/ethidium bromide staining-based inverted fluorescence microscopic method; type: functional; method in brief: as §2
DMS-79 [12] = assay: Induction of apoptosis in human DMS79 cells assessed as viable cells at 6 uM after 24 hrs by Annexin V/SYTOX Blue staining-based flow cytometric method (reference value: 61.7 +/- 9.1%); type: functional; settings: DMS-79, 24 h, read-out: Activity
[13] = Drug metabolism in mouse plasma assessed as formation of (3R,6R,9S,12R,15S)-3,9-dibenzyl-6,12-bis((1-butyl-1H-indol-3-yl)methyl)-15-isobutyl-4,7,10,13-tetraoxo-2,5,8,11,14-pentaazahexadecan-16-oic acid at 400 ug/ml after 48 hrs by mass spectrophotometric method; type: ADME, cell-free
DMS-79 [14] = assay: Induction of apoptosis in human DMS79 cells assessed as necrotic cells at 2 uM after 24 hrs by Annexin V/SYTOX Blue staining-based flow cytometric method (reference value: 3.3 +/- 0.6%); type: functional
DMS-79 [15] = assay: Induction of apoptosis in human DMS79 cells assessed as increase in late apoptotic cells at 6 uM after 48 hrs by acridine orange/ethidium bromide staining-based inverted fluorescence microscopic method; type: functional, cell-based; method in brief: as §2
DMS-79 [16] = assay: Induction of apoptosis in human DMS79 cells assessed as viable cells after 24 hrs by Annexin V/SYTOX Blue staining-based flow cytometric method; type: functional, cell-based
DMS-79 [17] = assay: Induction of apoptosis in human DMS79 cells assessed as increase in necrotic cells at 6 uM after 48 hrs by acridine orange/ethidium bromide staining-based inverted fluorescence microscopic method; type: functional, cell-based; method in brief: as §2
DMS-79 [18] = assay: Induction of apoptosis in human DMS79 cells assessed as loss of plasma membrane integrity at 6 uM after 48 hrs by acridine orange/ethidium bromide staining-based inverted fluorescence microscopic method; type: functional, cell-based; method in brief: as §2
DMS-79 [19] = assay: Induction of apoptosis in human DMS79 cells assessed as chromatin condensation at 6 uM after 48 hrs by acridine orange/ethidium bromide staining-based inverted fluorescence microscopic method; type: functional, cell-based; method in brief: as §2
[20] = Drug metabolism in neat mouse plasma at 400 ug/ml by RP-HPLC method; type: ADME, cell-free; settings: TDE = time-dependent effect; method in brief: as §1
[21] = Retention time of the compound in mouse plasma at 400 ug/ml after 3 hrs by RP-HPLC method; type: ADME, cell-free; method in brief: as §1
[22] = Retention time of the compound in mouse plasma at 400 ug/ml after 48 hrs by RP-HPLC method; type: ADME, cell-free; method in brief: as §1
NCI-H69 [23] = assay: Induction of apoptosis in human H69 cells assessed as loss of plasma membrane integrity at 6 uM after 48 hrs by acridine orange/ethidium bromide staining-based inverted fluorescence microscopic method; type: functional, cell-based; method in brief: as §2
NCI-H69 [24] = assay: Induction of apoptosis in human H69 cells assessed as increase in late apoptotic cells at 6 uM after 48 hrs by acridine orange/ethidium bromide staining-based inverted fluorescence microscopic method; type: functional, cell-based; method in brief: as §2
NCI-H69 [25] = assay: Induction of apoptosis in human H69 cells assessed as chromatin condensation at 6 uM after 48 hrs by acridine orange/ethidium bromide staining-based inverted fluorescence microscopic method; type: functional, cell-based; method in brief: as §2
[26] = Metabolic stability in CD1 mouse liver S9 fraction at 400 ug/ml after 1 to 3 hrs in presence of UDPGA, NADPH, GSH, PAPS by RP-HPLC method; type: ADME, subcellular
Method in brief: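 Male CD-1 mouse liver S9 fraction incubated with peptide as in the plasma study, at 37 °C. Reaction started by adding a 1:1:1:1 cofactor mix made in 200 mM Tris pH 7.4 with 2 mM MgCl2; final levels NADPH 1 mM, UDPGA 0.5 mM, GSH 0.05 mM, PAPS 0.05 mg/ml. Aliquots at 0, 1, 2 and 3 h analysed by RP-HPLC.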

[27] = Drug metabolism in mouse plasma assessed as formation of (3R,6R,9S,12R,15S)-3,9-dibenzyl-6-((1H-indol-3-yl)methyl)-12-((1-butyl-1H-indol-3-yl)methyl)-15-isobutyl-4,7,10,13-tetraoxo-2,5,8,11,14-pentaazahexadecan-16-oic acid at 400 ug/ml after 3 to 48 hrs by RP-HPLC method
NCI-H69 [28] = assay: Cytotoxicity against human H69 cells assessed as decrease in cell viability after 48 hrs by resazurin dye-based assay; type: functional; settings: NCI-H69, 48 h
Method in brief: (§3)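 H69 and DMS79 suspension cells grown in 10% FBS/RPMI-1640 at 37 °C, 5% CO2. Seeded at 1 x 10^4 cells/well in triplicate and given peptide the same day at 0.1–30 µM final, diluted in 50% FBS/saline. After 48 h, resazurin (0.125 mg/ml in PBS) added for 5 h, then fluorescence read and % viability calculated. Three independent repeats; IC50 taken from dose-response curves.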

[29] = Drug metabolism in mouse plasma at 400 ug/ml after 48 hrs by mass spectrophotometric method; type: ADME, cell-free
[30] = Metabolic stability in neat mouse plasma assessed as parent compound remaining at 400 ug/ml after 48 hrs by RP-HPLC method; type: ADME, cell-free; settings: read-out: Stability; method in brief: as §1
[31] = Metabolic stability in neat mouse plasma assessed as parent compound remaining at 400 ug/ml after 3 hrs by RP-HPLC method; type: ADME, cell-free; settings: read-out: Stability; method in brief: as §1
DMS-79 [32] = assay: Cytotoxicity against human DMS79 cells assessed as decrease in cell viability after 48 hrs by resazurin dye-based assay; type: functional; settings: DMS-79, 48 h; method in brief: as §3
[33] = Drug level in mouse plasma treated with (S)-2-((3R,6R,9S,12R)-3,9-dibenzyl-6,12-bis((1-butyl-1H-indol-3-yl)methyl)-4,7,10-trioxo-2,5,8,11-tetraazatridecanamido)-4-methylpentanamide at 400 ug/ml after 3 to 48 hrs by RP-HPLC method; type: ADME, cell-free; method in brief: as §1
[34] = Drug level in mouse plasma treated with (S)-2-((3R,6R,9S,12R)-3,9-dibenzyl-6,12-bis((1-butyl-1H-indol-3-yl)methyl)-4,7,10-trioxo-2,5,8,11-tetraazatridecanamido)-4-methylpentanamide at 400 ug/ml after 48 hrs by mass spectrophotometric method; type: ADME, cell-free

SMILES: CCCCn1cc(C[C@@H](NC(=O)[C@H](Cc2ccccc2)NC(=O)[C@@H](Cc2c[nH]c3ccccc23)NC(=O)[C@@H](Cc2ccccc2)NC)C(=O)N[C@@H](CC(C)C)C(N)=O)c2ccccc21 (H-[dNMeF][dW]F[dTrp(1-Bu)]L-NH2)
- Activity (DMS-79 [1]): 1.6%
- Retention_time [2]: 25 min
- Activity (DMS-79 [3]): 95.5%
- viability at 2 µM (DMS-79 [4]): 53.3%
- Activity (DMS-79 [5]): 36.4%
- Retention_time [6]: 25.26 min
- Activity (DMS-79 [7]): Active
- Activity (DMS-79 [8]): 1.9%
- Activity (NCI-H69 [9]): Active
- Activity (DMS-79 [10]): 8%
- Activity (NCI-H69 [11]): Active
- viability at 6 µM (DMS-79 [12]): 1%
- Drug metabolism [13]: Metabolite_Detected
- Activity (DMS-79 [14]): 2.3%
- Activity (DMS-79 [15]): Active
- Activity (DMS-79 [16]): Dose-dependent effect
- Activity (DMS-79 [17]): Active
- Activity (DMS-79 [18]): Active
- Activity (DMS-79 [19]): Active
- Drug metabolism [20]: Tde
- Retention_time [21]: 25.29 min
- Retention_time [22]: 25.23 min
- Activity (NCI-H69 [23]): Active
- Activity (NCI-H69 [24]): Active
- Activity (NCI-H69 [25]): Active
- Stability [26]: Stable
- Drug metabolism [27]: Metabolite_Detected

SMILES: C=CC(C)(C)n1cc(C[C@@H](NC(=O)[C@H](Cc2ccccc2)NC(=O)[C@@H](Cc2c[nH]c3ccccc23)NC(=O)[C@@H](Cc2ccccc2)NC)C(=O)N[C@@H](CC(C)C)C(N)=O)c2ccccc21 (H-[dNMeF][dW]F[X1]L-NH2)
- Retention_time [2]: 24.62 min
- IC50 (NCI-H69 [28]): 2.84 µM
- Retention_time [6]: 24.86 min
- Drug metabolism [29]: Metabolite_Detected
- remaining at 48 h, 400 ug/ml [30]: 35.9%
- Drug metabolism [20]: Tde
- Retention_time [21]: 24.89 min
- remaining at 3 h, 400 ug/ml [31]: 87.8%
- Retention_time [22]: 24.86 min
- IC50 (DMS-79 [32]): 4.37 µM

SMILES: CCCCn1cc(C[C@@H](NC(=O)[C@H](Cc2ccccc2)NC(=O)[C@@H](Cc2cn(CCCC)c3ccccc23)NC(=O)[C@@H](Cc2ccccc2)NC)C(=O)N[C@@H](CC(C)C)C(N)=O)c2ccccc21 (H-[dNMeF][dTrp(1-Bu)]F[dTrp(1-Bu)]L-NH2)
- Retention_time [2]: 27.53 min
- Retention_time [6]: 27.94 min
- Activity (DMS-79 [7]): Active
- Activity (NCI-H69 [9]): Active
- Activity (NCI-H69 [11]): Active
- Activity (DMS-79 [15]): Active
- Drug metabolism [29]: Metabolite_Notdetected
- Activity (DMS-79 [17]): Active
- Activity (DMS-79 [18]): Active
- Activity (DMS-79 [19]): Active
- Drug metabolism [20]: Tde
- Retention_time [21]: 27.93 min
- Retention_time [22]: 27.94 min
- Activity (NCI-H69 [23]): Active
- Activity (NCI-H69 [24]): Active
- Activity (NCI-H69 [25]): Active
- Stability [26]: Stable

SMILES: CCCCn1cc(C[C@@H](NC(=O)[C@H](Cc2ccccc2)NC(=O)[C@@H](Cc2c[nH]c3ccccc23)NC(=O)[C@@H](Cc2ccccc2)NC)C(=O)N[C@@H](CC(C)C)C(=O)O)c2ccccc21 (H-[dNMeF][dW]F[dTrp(1-Bu)]L-OH)
- Retention_time [2]: 25.36 min
- IC50 (NCI-H69 [28]): > 30 µM
- Retention_time [6]: 25.29 min
- Drug metabolism [29]: Metabolite_Notdetected
- Drug metabolism [33]: Metabolite_Detected
- Drug metabolism [34]: Metabolite_Detected
- Retention_time [21]: 25.3 min
- Retention_time [22]: 25.27 min
- IC50 (DMS-79 [32]): > 30 µM

SMILES: CN[C@H](Cc1ccccc1)C(=O)N[C@H](Cc1c[nH]c2ccccc12)C(=O)N[C@@H](Cc1ccccc1)C(=O)N[C@H](Cc1c[nH]c2ccccc12)C(=O)N[C@@H](CC(C)C)C(N)=O (H-[dNMeF][dW]F[dW]L-NH2)
- IC50 (NCI-H69 [28]): 30.7 µM
- IC50 (DMS-79 [32]): 23 µM
